Several values for one entry are separate records, joined by “and”; a condition that tells them apart may be missing. Identical values can stand only once.
Experiments:
[1] = Solubility and stability of NBMI and its Hg complex; assay type: physicochemical
[2] = system: Salmonella typhimurium strains TA1537, TA98, TA100, and TA1535; assay: Ames test for mutagenic activity; assay type: cell-based; details: reversion of mutations in the histidine operon
[3] = Biodistribution of NBMI in plasma and tissues after oral gavage; assay type: in vivo, rat (Sprague Dawley); details: for concentration at 1 h / concentration at 2 h / concentration at 8 h / concentration at 24 h: male, Sprague Dawley, rat, 100 mg kg^−1
Method in brief: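 Twelve-hour-fasted male Sprague-Dawley rats were gavaged with 100 mg kg−1 test compound in corn oil, three per time point. Jugular-cannula blood was taken at 1, 2, 8 and 24 h into heparin and spun at 4°C; tissues were excised and weighed. Samples were DTT-reduced, then analysed by LC-MS:MS: Synergi Polar RP column, ammonium formate pH 3.5/acetonitrile gradient, ESI MRM.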

[4] = Hydroxyl radical absorbance capacity; details: Trolox equivalency
[5] = Plasma clearance after intravenous dosing; assay type: in vivo, rat (Sprague-Dawley)
Method in brief: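 Male Sprague-Dawley rats received 1 mg kg−1 test compound intravenously. Plasma levels were measured by the biodistribution LC-MS:MS method: heparinised, chilled plasma, DTT reduction, then reversed-phase ammonium formate/acetonitrile gradient with ESI MRM detection.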

[6] = system: aortic endothelial membranes in culture; details: aortic endothelial membranes in culture ref Secor et al. 2011; cited from earlier work
[7] = Metabolic profiling with human liver microsomes; assay type: in vitro ADME; details: incubation with human liver microsomes, MS identification
Method in brief: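 Test compound incubated with human or rat liver microsomes. Products separated by HPLC and identified by electrospray MS and MS:MS, using information-dependent acquisition on the parent ion, enhanced product ion scans, and linear ion trap scanning of trapped fragments.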

[8] = iv 1 mg kg^−1, individual rats 1-3
[9] = iv 1 mg kg^−1, plasma, individual rats 1-3

O=C(NCCS)c1cccc(C(=O)NCCS)c1 [NBMI, N,N′-bis(2-mercaptoethyl)isophthalamide]
solubility in 95% ethanol or dimethylsulfoxide (DMSO) [1]: readily dissolves
solubility in water [1]: water insoluble
mutagenicity, Ames analysis [2]: non-mutagenic
concentration at 1 h ([3]; bone marrow, po): 12.5 ± 7.4 ng/g
concentration at 2 h ([3]; bone marrow, po): 65.7 ± 51.6 ng/g
concentration at 8 h ([3]; bone marrow, po): 6.88 ± 0.62 ng/g
concentration at 24 h ([3]; bone marrow, po): 3.76 ± 0.77 ng/g
concentration at 1 h ([3]; brain, po): 6.1 ± 2.6 ng/g
concentration at 2 h ([3]; brain, po): 51.8 ± 43.9 ng/g
concentration at 8 h ([3]; brain, po): 2.57 ± 0.34 ng/g
concentration at 24 h ([3]; brain, po): 2.09 ± 0.41 ng/g
concentration at 1 h ([3]; kidney, po): 61.3 ± 42.7 ng/g
concentration at 2 h ([3]; kidney, po): 145 ± 89.9 ng/g
concentration at 8 h ([3]; kidney, po): 45.1 ± 3.4 ng/g
concentration at 24 h ([3]; kidney, po): 36.9 ± 3.7 ng/g
concentration at 1 h ([3]; liver, po): 165 ± 144 ng/g
concentration at 2 h ([3]; liver, po): 272 ± 274 ng/g
concentration at 8 h ([3]; liver, po): 23.3 ± 2.2 ng/g
concentration at 24 h ([3]; liver, po): 14.2 ± 2.3 ng/g
concentration at 1 h ([3]; plasma, po): 588 ± 90 ng/mL
concentration at 2 h ([3]; plasma, po): 883 ± 216 ng/mL
concentration at 8 h ([3]; plasma, po): 391 ± 14 ng/mL
concentration at 24 h ([3]; plasma, po): 118 ± 29 ng/mL
concentration at 1 h ([3]; small intestine, po): 7430 ± 3200 ng/g
concentration at 2 h ([3]; small intestine, po): 8530 ± 5320 ng/g
concentration at 8 h ([3]; small intestine, po): 1560 ± 826 ng/g
concentration at 24 h ([3]; small intestine, po): 1040 ± 396 ng/g
concentration at 1 h ([3]; spleen, po): 12.1 ± 5.2 ng/g
concentration at 2 h ([3]; spleen, po): 153 ± 129 ng/g
concentration at 8 h ([3]; spleen, po): 16.8 ± 1.5 ng/g
concentration at 24 h ([3]; spleen, po): 12.7 ± 2.7 ng/g
concentration at 1 h ([3]; subcutaneous fat, oral): 420 ± 419 ng/g
concentration at 2 h ([3]; subcutaneous fat, oral): 683 ± 531 ng/g
concentration at 8 h ([3]; subcutaneous fat, oral): 17.3 ± 7.4 ng/g
concentration at 24 h ([3]; subcutaneous fat, oral): 7 ± 0.7 ng/g
clearance from the body from peak values within 24 hours of ingestion ([3]; oral gavage): about 90%
time of highest concentration in plasma and all tissues ([3]; post ingestion, oral gavage): 2 h
HORAC score [4]: 299,000 Trolox units 100g^−1
clearance relative to liver blood flow of a typical rat (3.3 L hr^−1 kg^−1) ([5]; iv 1 mg kg^−1): approximately 30%
Plasma concentration ([5]; iv 1 mg kg^−1, 0.083 hr, individual rats 1-3): 535 ng/mL and 423 ng/mL
Plasma concentration ([5]; iv 1 mg kg^−1, 0.25 hr, individual rats 1-3): 320 ng/mL and 254 ng/mL
Plasma concentration ([5]; iv 1 mg kg^−1, 0.5 hr, individual rats 1-3): 228 ng/mL and 203 ng/mL
Plasma concentration ([5]; iv 1 mg kg^−1, 1 hr, individual rats 1-3): 155 ng/mL and 124 ng/mL
Plasma concentration ([5]; iv 1 mg kg^−1, 3 hr, individual rats 1-3): 84.1 ng/mL and 63.1 ng/mL
Plasma concentration ([5]; iv 1 mg kg^−1, 6 hr, individual rats 1-3): 32.7 ng/mL and 28.9 ng/mL
Plasma concentration ([5]; iv 1 mg kg^−1, 24 hr, individual rats 1-3): 6.6 ng/mL and 8.84 ng/mL and 3.7 ng/mL
Co, maximum plasma concentration extrapolated to t=0 [5, 8]: 633 ng/mL and 691 ng/mL and 545 ng/mL
Vss, steady state volume of distribution [5, 8]: 7.2 L/kg and 7.3 L/kg
Co, maximum plasma concentration extrapolated to t=0 ([5]; iv 1 mg kg^−1, mean): 623 ng/mL
CL, clearance [5, 9]: 0.91 L/h/kg and 1.26 L/h/kg
t1/2, half-life [5, 9]: 7.28 h and 5.42 h
concentration at 24 hr ([5]; male, Sprague-Dawley, rat, plasma, iv, 1 mg kg^−1, Plasma concentration, iv 1 mg kg^−1, 24 hr, mean): 6.38 ng/mL
clearance ([5]; male, Sprague-Dawley, rat, plasma, iv, 1 mg/kg, CL, clearance, iv 1 mg kg^−1, plasma, mean): 16.8 mL/min/kg
Vd ([5]; male, Sprague-Dawley, rat, plasma, iv, 1 mg/kg, Vss, steady state volume of distribution, iv 1 mg kg^−1, mean): 6.7 L/kg
half-life ([5]; male, Sprague-Dawley, rat, plasma, iv, 1 mg/kg, t1/2, half-life, iv 1 mg kg^−1, plasma, mean): 371 min
prevention of damage induced by mercury exposure [6]: very effective prevention of the damage induced by mercury exposure
toxicity on membrane integrity [6]: no toxicity on membrane integrity
metabolites detected [7]: only two NBMI modified structures

— PMC3346673 (Toxicological and environmental chemistry, 2012)
